From ChEMBL document CHEMBL3734685, “2-Aminopyrimidines as dual adenosine A1/A2A antagonists” (Eur J Med Chem, 2015)
Activity calls are given as the source filed them. No cut-off for these calls is given here.

Key:
Adenosine receptor A2a = Adenosine receptor A2a (Rattus norvegicus, UniProt P30543); experiment: Displacement of [3H]NECA from adenosine A2A receptor in Sprague-Dawley rat striatal membranes after 1 hr by scintillation counting analysis; set-up: species or system Striatum, Membrane
Adenosine receptor A1 = target: T1, Adenosine receptor A1 (Rattus norvegicus, UniProt P25099); experiment: Displacement of [3H]DPCPX from adenosine A1 receptor in Sprague-Dawley rat whole brain membranes after 1 hr by scintillation counting analysis; set-up: species or system Membrane
T1 sequence (P25099 whole entry): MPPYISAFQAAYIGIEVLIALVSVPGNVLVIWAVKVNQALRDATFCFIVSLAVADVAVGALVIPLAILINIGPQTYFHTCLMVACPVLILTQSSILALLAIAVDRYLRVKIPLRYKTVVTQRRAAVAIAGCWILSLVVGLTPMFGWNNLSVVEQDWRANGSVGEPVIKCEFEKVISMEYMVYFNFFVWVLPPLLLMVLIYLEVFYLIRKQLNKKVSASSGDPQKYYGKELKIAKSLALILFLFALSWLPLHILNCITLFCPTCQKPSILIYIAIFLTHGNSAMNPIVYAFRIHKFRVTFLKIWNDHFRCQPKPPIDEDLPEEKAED
Method in brief: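 Male rat whole-brain homogenate in 50 mM Tris (pH 7.7), ~5 mg original tissue per incubation, with 0.1 units adenosine deaminase and 0.1 nM [3H]DPCPX. Incubated 1 h, filtered on GF/B, counted by scintillation. IC50 from one-site competition, converted to Ki by Cheng-Prusoff. Duplicates, mean ± SEM.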

Rattus norvegicus [1] = species on record: Rattus norvegicus; experiment: Selectivity index, ratio of Ki for adenosine A2A receptor in Sprague-Dawley rat striatal membranes to Ki for adenosine A1 receptor in Sprague-Dawley rat whole brain membranes
Method in brief: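 Ratio of two Ki values. A2A: rat striatal membranes (~10 mg tissue) in 50 mM Tris pH 7.7 with 10 mM MgCl2, 0.2 units adenosine deaminase, 50 nM CPA and 4 nM [3H]NECA. A1: whole-brain membranes with [3H]DPCPX 0.1 nM. Test compound 0–100 µM, 1 h incubation, filtration and scintillation counting. Non-specific binding with 100 µM CPA. Duplicate determinations.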

[2] = Cytotoxicity against human HeLa cells assessed as cell viability at 1 uM after 24 hrs by MTT assay; type: cell-based; settings: read-out: Activity
Method in brief: (§1)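 HeLa cells grown to confluence in DMEM with 10% FBS, penicillin/streptomycin and fungizone at 37 °C, 10% CO2. Seeded at 500 000 cells/well, then after 24 h switched to serum-free DMEM with test compound (DMSO stocks, filtered). Exposure lasted 24 h at 37 °C. Read-out was MTT 0.5%, 2 h in the dark, formazan dissolved in isopropanol, absorbance 560. Formic-acid lysis set 0% viability and untreated wells 100%. Triplicate, mean ± SD.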

[3] = Cytotoxicity against human HeLa cells assessed as cell viability at 10 uM after 24 hrs by MTT assay; type: cell-based; settings: read-out: Activity; method in brief: as §1
Rattus norvegicus [4] = experiment: Reduction in haloperiodol induced catalepsy time in Sprague-Dawley rat at 1 to 2 mg/kg, ip dosed 30 mins after halperiodol challenge measured 60 mins after halperiodol challenge
Rattus norvegicus [5] = experiment: Reduction in haloperiodol induced catalepsy time in Sprague-Dawley rat at 0.1 to 2 mg/kg, ip dosed 30 mins after halperiodol challenge measured 60 mins after halperiodol challenge

Sequence of Adenosine receptor A2a (P30543 whole entry): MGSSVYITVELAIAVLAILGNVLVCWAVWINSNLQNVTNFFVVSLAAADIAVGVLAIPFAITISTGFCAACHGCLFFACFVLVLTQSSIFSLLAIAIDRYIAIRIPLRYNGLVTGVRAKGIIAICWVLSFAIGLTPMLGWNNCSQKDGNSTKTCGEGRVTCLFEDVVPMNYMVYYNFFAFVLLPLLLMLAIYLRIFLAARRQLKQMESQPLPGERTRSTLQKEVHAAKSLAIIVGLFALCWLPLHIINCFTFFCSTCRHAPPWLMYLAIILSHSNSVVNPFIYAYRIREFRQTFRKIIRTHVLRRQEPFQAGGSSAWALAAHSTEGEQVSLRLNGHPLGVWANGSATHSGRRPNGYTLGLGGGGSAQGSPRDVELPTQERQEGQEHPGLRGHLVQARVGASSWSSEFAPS

SMILES | Ki (Adenosine receptor A2a) [nM] | Ki (Adenosine receptor A1) [nM] | Ratio Ki (Rattus norvegicus [1]) | viability at 24 h, 1 µM [2] [%] | viability at 24 h, 10 µM [3] [%] | Activity (Rattus norvegicus [4]) | Activity (Rattus norvegicus [5])
Nc1nc(-c2cccc(Cl)c2)cc(-c2ccco2)n1 | 245 | 39.1 | 6.3 | – | – | – | –
COc1ccc(-c2cc(-c3ccc(C)o3)nc(N)n2)cc1OC | 2780 | 650 | 4.3 | – | – | – | –
Cc1ccc(-c2cc(-c3cccc(C(=O)N4CCN(C)CC4)c3)nc(N)n2)o1 | 16.3 | 136 | 0.1 | 107 | 76.8 | Active | –
COc1cccc(-c2cc(-c3ccc(C)o3)nc(N)n2)c1 | 409 | 145 | 2.8 | – | – | – | –
Cc1ccc(-c2cc(-c3cccc(C(=O)N4CCCCC4)c3)nc(N)n2)o1 | 6.34 | 9.54 | 0.7 | 64.3 | 61.6 | – | Active
Cc1ccc(-c2cc(-c3cccc(C(=O)N4CCCC4)c3)nc(N)n2)o1 | 58.2 | 36.8 | 1.6 | 101 | 67.9 | – | –
Cc1ccc(-c2cc(-c3cccc(Cl)c3)nc(N)n2)o1 | 399 | 129 | 3.1 | – | – | – | –
Cc1ccc(-c2cc(-c3cccc(C(=O)N4CCOCC4)c3)nc(N)n2)o1 | 29.3 | 52.1 | 0.6 | 98.6 | 81.7 | – | –
Nc1nc(-c2ccccc2)cc(-c2cccc(Cl)c2)n1 | 948 | 22.8 | 42 | – | – | – | –
CCN1CCN(C(=O)c2cccc(-c3cc(-c4ccc(C)o4)nc(N)n3)c2)CC1 | 30.9 | 37.5 | 0.8 | 65.7 | 60.1 | – | –
COc1cccc(-c2cc(-c3ccco3)nc(N)n2)c1 | 249 | 61.4 | 4.1 | – | – | – | –
Cc1ccc(-c2cc(-c3ccc(Cl)cc3)nc(N)n2)o1 | 3320 | 434 | 7.6 | – | – | – | –
Nc1nc(-c2ccc(F)cc2)cc(-c2ccco2)n1 | 257 | 158 | 1.6 | – | – | – | –
